Experimental data of several laboratories.
Target: Tyrosine-protein kinase receptor UFO (AXL, Homo sapiens, UniProt P30530)
Residues used in one study (P30530 26-894): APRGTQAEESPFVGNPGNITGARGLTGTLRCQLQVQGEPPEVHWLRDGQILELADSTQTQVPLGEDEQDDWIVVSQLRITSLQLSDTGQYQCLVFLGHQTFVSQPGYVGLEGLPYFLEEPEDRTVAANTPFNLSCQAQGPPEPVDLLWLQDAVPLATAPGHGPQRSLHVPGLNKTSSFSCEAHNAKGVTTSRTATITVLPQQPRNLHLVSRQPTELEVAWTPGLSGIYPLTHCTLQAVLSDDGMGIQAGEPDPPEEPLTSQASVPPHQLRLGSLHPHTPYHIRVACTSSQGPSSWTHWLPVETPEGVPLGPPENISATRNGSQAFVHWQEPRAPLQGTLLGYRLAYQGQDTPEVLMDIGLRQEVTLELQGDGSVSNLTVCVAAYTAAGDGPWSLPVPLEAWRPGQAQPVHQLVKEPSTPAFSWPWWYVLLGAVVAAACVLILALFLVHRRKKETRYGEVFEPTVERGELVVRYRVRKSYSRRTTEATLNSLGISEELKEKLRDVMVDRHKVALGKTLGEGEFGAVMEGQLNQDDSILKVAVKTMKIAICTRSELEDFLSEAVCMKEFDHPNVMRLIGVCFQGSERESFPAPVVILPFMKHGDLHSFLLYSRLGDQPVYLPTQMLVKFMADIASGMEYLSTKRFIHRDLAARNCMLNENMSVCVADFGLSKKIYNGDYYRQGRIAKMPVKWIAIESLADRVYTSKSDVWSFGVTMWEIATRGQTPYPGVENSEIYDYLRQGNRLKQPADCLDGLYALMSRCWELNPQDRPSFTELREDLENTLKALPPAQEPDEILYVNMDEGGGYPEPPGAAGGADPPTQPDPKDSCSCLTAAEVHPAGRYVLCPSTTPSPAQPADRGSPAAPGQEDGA

CS(=O)(=NC#N)c1ccccc1Nc1nc(Nc2ccc(CO)nc2)ncc1Cl (centres unmarked) — remaining activity (enzyme activity, inhibitor; 1 µM): 14.9%
Cc1ccc(NC(=O)c2ccnc(C(F)(F)F)c2)cc1-c1cc(OCCO)nc(N2CCOCC2)c1 — remaining binding (binding, competition with immobilised ligand; 1 µM): 90%
CNC(=O)c1ccccc1Nc1nc(Nc2ccc(CO)cc2)ncc1Cl — remaining activity (enzyme activity, inhibitor; 1 µM): 1.13%
C[C@]1(O)CCCN(c2nc(Nc3ccc(S(=O)(=O)N[C@H]4CC[C@H](CN5CCN(c6ccc(C7CCC(=O)NC7=O)cc6F)CC5)CC4)cc3F)ncc2C(F)(F)F)C1 (some centres unmarked) — remaining binding (binding, competition with immobilised ligand; 1 µM): 40%
COc1ccc2[nH]c3c4[nH]c5ccc(OC)cc5c4c4c(c3c2c1)C(=O)NC4=O — remaining binding (binding, competition with immobilised ligand; 1 µM): 30%
CNC(=O)c1ccccc1Nc1nc(Nc2ccc(CO)nc2)ncc1Cl — remaining activity (enzyme activity, inhibitor; 1 µM): 2.06%
CCCCC(=O)Nc1ccc(-c2ccc3ncn(CCC)c(=O)c3c2)cn1 — remaining binding (binding, competition with immobilised ligand; 0.5 µM): 95%
CC#CC(=O)N1CCC[C@H]1c1nc(-c2ccc(C(=O)Nc3ccccn3)cc2)c2c(N)nccn12 — inhibition (enzyme activity, inhibitor; 1 µM): 5%
N#Cc1ccc(NC(=O)Nc2ccccc2)cc1 — remaining binding (cell-free assay, competition with immobilised ligand; 25 µM): 100%
CNS(=O)(=O)c1ccc(Nc2ncc(C(F)(F)F)c(N3CCC[C@](C)(O)C3)n2)c(C)c1 — remaining binding (binding, competition with immobilised ligand; 1 µM): 70%
COc1ccc2oc(-c3ccc4nc(N)oc4c3)c/c(=N\c3ccccc3NC(=O)CCN)c2c1 — remaining binding (binding; 1 µM): 96%
CS(=O)(=O)c1ccccc1Nc1nc(Nc2ccnc(CO)c2)ncc1Cl — remaining activity (enzyme activity, inhibitor; 1 µM): 4.41%
CO[C@@H]1[C@H](N(C)C(=O)c2ccccc2)C[C@H]2O[C@]1(C)n1c3ccccc3c3c4c(c5c6ccccc6n2c5c31)C(=O)NC4 — inhibition (enzyme activity, inhibitor; 1 µM): 92%
C1=C/COCc2cc(ccc2OCCN2CCCC2)Nc2nccc(n2)-c2cccc(c2)COC/1 — remaining binding (binding; 0.1 µM): 38%
